The text below walks through data of ChEMBL document CHEMBL1123957, “Cholecystokinin antagonists. Synthesis and biological evaluation of 3-substituted 1,4-benzodiazepin-2-amines” (J Med Chem, 1988).

pIC50: −log10 of the molar value.

One test deals with T1, Cholecystokinin receptor (Rattus norvegicus, UniProt P30551+P30553).
T1 sequence (P30551 whole entry): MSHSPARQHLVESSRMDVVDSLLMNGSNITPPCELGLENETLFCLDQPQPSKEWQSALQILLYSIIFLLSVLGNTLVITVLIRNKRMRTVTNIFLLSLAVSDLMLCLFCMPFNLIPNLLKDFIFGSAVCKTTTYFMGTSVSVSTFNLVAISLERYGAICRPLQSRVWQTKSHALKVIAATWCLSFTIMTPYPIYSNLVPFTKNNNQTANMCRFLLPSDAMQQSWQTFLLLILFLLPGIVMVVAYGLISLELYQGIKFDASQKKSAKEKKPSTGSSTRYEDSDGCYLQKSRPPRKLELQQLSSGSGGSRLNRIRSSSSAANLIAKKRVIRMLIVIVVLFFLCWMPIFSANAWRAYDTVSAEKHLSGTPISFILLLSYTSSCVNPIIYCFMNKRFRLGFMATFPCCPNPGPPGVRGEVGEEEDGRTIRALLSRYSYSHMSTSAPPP
T1 sequence (P30553 whole entry): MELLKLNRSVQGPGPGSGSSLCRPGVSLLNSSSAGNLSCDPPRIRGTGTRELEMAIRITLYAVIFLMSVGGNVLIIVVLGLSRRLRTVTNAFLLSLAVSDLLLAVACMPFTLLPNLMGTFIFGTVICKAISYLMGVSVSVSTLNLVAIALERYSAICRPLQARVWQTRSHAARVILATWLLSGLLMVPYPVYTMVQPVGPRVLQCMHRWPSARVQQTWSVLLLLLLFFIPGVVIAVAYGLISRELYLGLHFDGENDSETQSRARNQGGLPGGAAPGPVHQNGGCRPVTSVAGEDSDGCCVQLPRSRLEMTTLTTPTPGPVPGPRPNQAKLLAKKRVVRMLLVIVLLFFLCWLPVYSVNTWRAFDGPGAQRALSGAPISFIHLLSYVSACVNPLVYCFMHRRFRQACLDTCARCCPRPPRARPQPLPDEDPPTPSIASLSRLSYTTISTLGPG
As to the kind of experiment: Binding affinity towards cholecystokinin receptor by the displacement of [125I]CCK-33 in rat pancreatic tissue. The gist of the method:
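Radioligand displacement assays: [125I]CCK-33 binding to rat pancreas or guinea pig cerebral cortex tissue, and [125I]gastrin binding to guinea pig gastric glands, each run by earlier-described methods. Reported values are means of triplicate determinations.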
(In general: In a radioligand displacement assay an active substance lowers the binding of a labelled ligand.)

For the next test, the species on record is Cavia porcellus. As to the kind of experiment: Inhibition of binding of [125I]gastrin to guinea pig gastric glands. Particulars: Stomach.

A word on the IC50: it is the point on the concentration scale where inhibition reaches its midpoint. Lower therefore signals inhibition by little substance. As a reminder, the pIC50 is −log10 of the IC50, conventionally taken in molar units. High values mean a low IC50, low ones a high IC50.

In turn, `Fc1ccccc1C1=N[C@H](Cc2c[nH]c3ccccc23)C(Nc2ccccc2)=Nc2ccccc21` displayed an IC50 at Cholecystokinin receptor of 34 µM.

For the compound `N#CNC1=Nc2ccccc2C(c2ccccc2F)=N[C@@H]1Cc1c[nH]c2ccccc12`, the concentration for half-maximal inhibition (IC50) at Cholecystokinin receptor worked out at 2 µM. In the test filed under Cavia porcellus, `O=C(O)CNC1=Nc2ccccc2C(c2ccccc2F)=N[C@@H]1Cc1c[nH]c2ccccc12` gave a negative-log IC50 (pIC50) of 5.60. The IC50 on Cholecystokinin receptor is 3.6 µM. With `CNC1=Nc2ccccc2C(c2ccccc2NC)=N[C@@H]1Cc1c[nH]c2ccccc12`, in the test listed under Cavia porcellus, the negative-log IC50 (pIC50) was 4.00. Also, on Cholecystokinin receptor, the 50% inhibitory concentration (IC50) is 100 µM.

`CNC1=Nc2ccccc2C(c2ccccc2F)=N[C@@H]1Cc1c[nH]c2ccccc12` had a pIC50 in the test listed under Cavia porcellus of 4.17. For the same compound, the IC50 on Cholecystokinin receptor stood at 4.4 µM. The compound `CCCNC1=Nc2ccccc2C(c2ccccc2F)=N[C@@H]1Cc1c[nH]c2ccccc12` gave a negative-log IC50 (pIC50) in the test filed under Cavia porcellus of 4.00. The IC50 at Cholecystokinin receptor is 2.7 µM. For `CCOC(=O)CNC1=Nc2ccccc2C(c2ccccc2F)=N[C@@H]1Cc1c[nH]c2ccccc12`, in that order: 4.00 and 23 µM. For `NC1=Nc2ccccc2C(c2ccccc2F)=N[C@@H]1Cc1c[nH]c2ccccc12`, in that order: 4.00 and 1.7 µM. For the compound `CNC1=Nc2ccc(Cl)cc2C(c2ccccc2)=[N+]([O-])C1` [CHLORDIAZEPOXIDE], the pIC50 in the test filed under Cavia porcellus is 4.00. The same compound showed an IC50 on Cholecystokinin receptor of 100 µM.
